Each structure is given as a SMILES string. pEC50: −log10 of the molar value. In brackets after ≈: the same amount, converted by molar mass. Activity calls are given as the source filed them. No cut-off for these calls is given here.

Data set [1] relates to Escherichia coli. In words: Antibacterial activity against tolC deficient Escherichia coli assessed as cell shape defects at 25 ug/ml after 30 mins in presence of sucrose by FM4-64/DAPI/SYTOX Green staining-based deconvolution microscopic analysis. Type of data set: functional.
Another data set deals with HRT-18 cell line. In words: Cytotoxicity against human HRT18 cells assessed as reduction in cell viability at 20 ug/ml after 24 hrs by MTS assay. The format is cell-based. Particulars: hrt-18, 24 h. Summed up:
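HRT-18 cells maintained in RPMI-1640 with 10% fetal horse serum at 37 °C, 5% CO2. Exposed to 5, 10, 20 or 40 μg/mL for 2 or 24 h, then MTS added and absorbance read at 490 nm. Viability expressed relative to untreated cells, n ≥ 3, one-way ANOVA with Dunnett's test.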
(Formazan colour is commonly taken as a measure of viable cells.)

In the next data set the test system is Caenorhabditis elegans. Kind of data set: Toxicity in Caenorhabditis elegans AU37 assessed as worm survival at 20 ug/ml after 24 hrs by microscopic analysis. Particulars: caenorhabditis elegans, 24 h. Put shortly:
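Adult C. elegans AU37, 15–20 per well, exposed in triplicate to 10 or 20 μg/mL, with sterile water as negative control. Viability checked by microscopy. Result reported as percent viable worms after 24 h exposure.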

The test system of data set [2] is Klebsiella pneumoniae. In words: Antibacterial activity against Klebsiella pneumoniae BAA-1706 after 18 to 22 hrs in presence of 1/4 times MIC colistin by broth microdilution method. The format is functional. Put shortly: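 Broth microdilution per CLSI guidelines. Gram-negatives grown in TSB. Each strain tested alone and again with colistin at ¼ × MIC to permeabilize the outer membrane. Plates incubated at 37 °C for 18–22 h. MIC read as the lowest concentration showing no visible growth.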

In another data set the test system is Bacillus subtilis. Kind of data set: Antibacterial activity against Bacillus subtilis assessed as bending of cells at 5 times MIC after 2 hrs in presence of methylsulfonyl methane by phase contrast microscopic analysis. The format is functional. Put shortly:
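B. subtilis grown in LB at 37 °C to OD600 ~0.2, then treated at 5 × MIC with MSM for osmotic stabilisation. At 2 h, stained with FM 4-64 (1 μg/mL), DAPI (1 μg/mL) and SYTOX Green (1 μg/mL). Imaged by deconvolution fluorescence and phase contrast microscopy.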

In data set [3] the test system is Enterococcus faecium. Kind of data set: Potentiation of vancomycin-induced antibacterial activity against Enterococcus faecium ATCC 700221 assessed as fold reduction in vancomycin MIC preincubated for 30 mins followed by vancomycin addition measured after 18 to 21 hrs. The format is functional. Summed up:
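VRE suspensions at 5×10^5 CFU/mL preincubated with compound at ½ × MIC for 30 min at room temperature. […] Fold reduction calculated as vancomycin MIC alone over MIC in combination.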

The target of data set [4] is T1, Farnesyl pyrophosphate synthase (Homo sapiens, UniProt P14324).
T1 sequence (P14324 whole entry): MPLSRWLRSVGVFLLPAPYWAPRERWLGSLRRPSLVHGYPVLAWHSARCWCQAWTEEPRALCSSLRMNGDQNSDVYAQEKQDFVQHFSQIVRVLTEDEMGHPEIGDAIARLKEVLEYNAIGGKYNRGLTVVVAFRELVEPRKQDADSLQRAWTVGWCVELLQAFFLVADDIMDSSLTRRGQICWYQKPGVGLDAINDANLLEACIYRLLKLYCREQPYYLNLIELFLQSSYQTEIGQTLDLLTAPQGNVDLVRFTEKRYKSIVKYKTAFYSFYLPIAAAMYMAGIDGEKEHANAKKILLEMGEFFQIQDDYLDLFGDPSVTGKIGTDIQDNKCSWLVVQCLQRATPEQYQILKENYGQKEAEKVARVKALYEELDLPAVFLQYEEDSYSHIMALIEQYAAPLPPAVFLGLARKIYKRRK
Kind of data set: Inhibition of human FPPS.

Data set [5] has as its system Escherichia coli. Kind of data set: Antibacterial activity against Escherichia coli O157:H7 ATCC 35150 after 18 to 22 hrs in absence of colistin by broth microdilution method. The format is functional. A general note: In broth dilution the organism is exposed to a series of concentrations in liquid medium.
Data set [6] concerns Enterococcus faecium. Kind of data set: Potentiation of gentamicin-induced antibacterial activity against Enterococcus faecium ATCC 700221 assessed as gentamicin MIC preincubated for 30 mins followed by gentamicin addition measured after 18 to 21 hrs. Type of data set: functional. Summed up:
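Enterococcal suspensions at 5×10^5 CFU/mL preincubated with compound at ½ × MIC for 30 min at room temperature.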

Data set [7] relates to Klebsiella pneumoniae. Kind of data set: Antibacterial activity against Klebsiella pneumoniae BAA-1706 after 18 to 22 hrs in absence of colistin by broth microdilution method. Type of data set: functional.
Data set [8] relates to Enterococcus faecalis. In words: Inhibition of UPPP-mediated peptidoglycan biosynthesis in Enterococcus faecalis NR-31975 assessed as accumulation of UDP-N-acetylmuramyl-pentapeptide at 10 times MIC after 30 mins by HPLC-MS analysis. Put shortly:
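Pellets boiled 30 min. UDP-N-acetylmuramyl-pentapeptide measured by HPLC-TOF MS on a phenyl column, 5–20% acetonitrile/0.1% formic acid gradient, positive ESI.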

For data set [9], the system named is Enterococcus faecium. In words: Bactericidal activity against vancomycin-resistant Enterococcus faecium ATCC 700221 at 4 times MIC after 2 hrs by time-kill assay. Type of data set: functional. Summed up: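 Late-log cells diluted to ~5 × 10^6 CFU/mL and exposed in triplicate to 4 × MIC, in TSB (E. faecalis HM-201) or BHI (E. faecium ATCC 700221) at 37 °C. Sampled at 0, 2, 4, 6, 8, 10, 12 and 24 h, diluted serially in PBS and plated on TSA or BHI agar. CFU/mL counted after 18–22 h. DMSO served as negative control.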

Data set [10] concerns Escherichia coli. Kind of data set: Antibacterial activity against Escherichia coli 1411 harboring delta-acrAB after 18 to 22 hrs in absence of colistin by broth microdilution method. Type of data set: functional.
For data set [11], the system named is Enterococcus faecalis. In words: Synergistic antimicrobial activity against Enterococcus faecalis ATCC 49533 after 20 hrs in presence of ciprofloxacin by checkerboard assay. Type of data set: functional. Summed up: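 Checkerboard in TSB with a starting inoculum of 1×10^5 CFU/mL. Compound and antibiotic diluted from 2× or 4× MIC along perpendicular axes. Incubated 20 h at 37 °C. ΣFIC calculated: ≤0.5 synergy, >0.5 to <2 additive, 2–4 indifference, >4 antagonism.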

For the next data set, the system named is Enterobacter cloacae. Kind of data set: Antibacterial activity against Enterobacter cloacae BAA-1154 after 18 to 22 hrs in absence of colistin by broth microdilution method. The format is functional.
Data set [12] concerns Enterococcus faecalis. In words: Antibacterial activity against vancomycin-resistant Enterococcus faecalis HM-201 infected in Caenorhabditis elegans AU37 assessed as reduction in bacterial burden at 20 ug/ml after 18 hrs by CFU-based […] analysis relative to control. The format is functional. Also noted: scale not given: the % may be the effect or the level left. Summed up: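 C. elegans AU37 adults infected on an E. faecalis HM-201 lawn for 2 h, washed in M9, 20–25 worms per well. Treated in triplicate with 20 μg/mL, with water as negative control. Worms washed, lysed with silicon carbide by vortexing, diluted serially and plated on TSA with 50 μg/mL gentamicin. CFU counted after 18 h at 37 °C and expressed as % reduction versus untreated worms.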

A short description of data set [13]: Induction of proton motive force collapse in Escherichia coli inverted membrane vesicle in presence of succinate/O2-driven PMF generation system by ACMA-based fluorescence assay. The format is functional, cell membranes. Summed up: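 E. coli inverted membrane vesicles (0.1 mg/mL membrane protein) with 2 μM ACMA and 0.5 mM ATP or succinate, in 10 mM HEPES-KOH, 5 mM MgSO4, 100 mM KCl, pH 7.5. Proton gradient followed by ACMA fluorescence (ex 410/em 480 nm). EC50 taken from dose-response curves. CCCP used as reference uncoupler.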

As a reminder, the MIC is the lowest concentration that inhibits growth of the organism. As a reminder, the pEC50 is the negative decadic logarithm of the EC50, by convention in mol/L. Consider `CCCCc1ccc(-c2nc(C)c(/C(C)=N/NC(=N)N)s2)cc1`, for which the result with Escherichia coli [1], in the data set with Bacillus subtilis and in the data set on Enterococcus faecium [9] was Active. Moreover, the Activity entry in the data set on HRT-18 cell line was “Non-Toxic”; with Caenorhabditis elegans it was “Non-Toxic”; in the data set on Enterococcus faecalis [12], 89%. Moreover, the MIC in the data set on Klebsiella pneumoniae [2] was determined as 1 mg/L; in the data set with Escherichia coli [5] it was 16 mg/L (≈ 48.6 µM); in the data set on Klebsiella pneumoniae [7], 16 mg/L (≈ 48.6 µM); in the data set with Escherichia coli [10] it was 4 mg/L (≈ 12.1 µM); in the data set with Enterobacter cloacae it was 64 mg/L (≈ 194 µM). Further, the “fold change (FC)” value in the data set with Enterococcus faecium [3] turned out to be 256. The “inhibition (INH)” value in data set [4] is on record as “Not Active”. The result with Enterococcus faecium [6] was inactive. Moreover, in the data set on Enterococcus faecalis [8], the inhibition result is “Active”. Also, the “fractional inhibitory concentration index (FICI)” value in the data set on Enterococcus faecalis [11] is 0.63 - 1. Also, the pEC50 in data set [13] is 4.60.

For the origin of these results see ChEMBL document CHEMBL4028805, “Phenylthiazole Antibacterial Agents Targeting Cell Wall Synthesis Exhibit Potent Activity in Vitro and in Vivo against Vancomycin-Resistant Enterococci” (J Med Chem, 2017).
